Experimental data as given in ChEMBL document CHEMBL4428115, “Molecular docking studies, biological and toxicity evaluation of dihydroisoquinoline derivatives as potential anticancer agents” (Bioorg Med Chem, 2016).
Calls of active or inactive are those of the source. The rule behind the calls is not given here.

Legend:
[1] = Antiproliferative activity against human HCV29T cells; assay type: functional, cell-based
[2] = Selectivity index, ratio of IC50 for mouse BALB/3T3 cells to IC50 for human HL60/MX2 cells; assay type: toxicity; settings: BALB/3T3 cells versus HL60/MX2 cells, read-out: Ratio IC50
Method in brief: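 Ratio of the BALB/3T3 IC50 to the HL-60 or HL-60/MX2 IC50. Cells were plated at 1 × 10^4 per well 24 h before dosing and exposed for 72 h to 0.01–1000 µg/mL from DMSO stock. BALB/3T3 was read by SRB (TCA fix, 540 nm) and the leukemia lines by MTT (4 h, SDS/DMF lysis, 570 nm). Triplicates; 3–5 experiments.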

[3] = Selectivity index, ratio of IC50 for mouse BALB/3T3 cells to IC50 for human DU145 cells
A549 = assay: Potency index, ratio of bestatin IC50 to compound IC50 for human A549 cells; assay type: functional
LoVo = assay: Potency index, ratio of bestatin IC50 to compound IC50 for human LoVo cells; assay type: functional
HL-60 [4] = assay: Effect on cyclin A levels in human HL60 cells at 1 ug/ml after 72 hrs by Western-blot analysis; assay type: functional, cell-based
Method in brief: (§1)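 HL-60 (2 × 10^5 cells/mL) treated 72 h at 1 µg/mL with DMSO control, then lysed in RIPA buffer with protease/phosphatase inhibitors. 100 µg protein resolved on 4–20% gels and transferred to nitrocellulose. Probed with rabbit primary antibody, fluorescein-linked anti-rabbit secondary, then anti-fluorescein–alkaline phosphatase with ECF substrate; fluorescence scanned. Densitometry normalized to actin, reported as fold change versus control.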

HL-60 [5] = assay: Increase in caspase 3/7 activation in human HL60 cells using Ac-DEVD-ACC as substrate at 3 ug/ml after 24 hrs by fluorescence assay relative to control; assay type: functional, cell-based
Method in brief: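 HL-60 exposed 24 h to 3 µg/mL (DMSO control), lysed at 1.2 × 10^6 cells/mL in HEPES/sucrose/Triton lysis buffer pH 7.3 for 30 min at 4°C. Lysate added to DTT-containing reaction buffer with Ac-DEVD-ACC at 10 µM final (ex 360/em 460 nm). Fluorescence recorded 90 min at 37°C, normalized to Lowry protein, and expressed relative to untreated control; three experiments.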

MCF10 = assay: Antiproliferative activity against human MCF10 cells after 72 hrs by SRB assay; assay type: cell-based; settings: MCF10, 72 h
Method in brief: (§2)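 Adherent cells plated at 1 × 10^4 per well 24 h before treatment, then exposed 72 h to compounds diluted from 20 mg/mL DMSO stock (0.01–1000 µg/mL). Fixed in cold 50% TCA at 4°C for 1 h, stained with 0.4% sulforhodamine B, bound dye extracted with 10 mM Tris, OD at 540 nm. Triplicates, 3–5 experiments; IC50 per experiment, mean ± SD.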

[6] = Antiproliferative activity against HLMEC after 72 hrs by SRB assay; set-up: species or system Homo sapiens; method in brief: as §2
[7] = Selectivity index, ratio of IC50 for mouse BALB/3T3 cells to IC50 for human A498 cells
A498 = assay: Antiproliferative activity against human A498 cells; assay type: functional, cell-based
HL-60 [8] = assay: Cell cycle arrest in human HL60 cells assessed as accumulation at G0/G1 phase at 1 to 3 ug/ml after 72 hrs by propidium iodide staining based flow cytometry; assay type: functional
Method in brief: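 HL-60 seeded at 2 × 10^5 cells/mL 24 h before treatment, exposed 72 h to 1 or 3 µg/mL, with DMSO solvent and cisplatin controls. Cells fixed in 70% ethanol at −20°C, treated with RNase 8 µg/mL at 37°C for 1 h, stained 30 min with PI 50 µg/mL at 4°C. DNA content by flow cytometry; three independent experiments, mean ± SD.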

[9] = Selectivity index, ratio of IC50 for mouse BALB/3T3 cells to IC50 for human CEM/C2 cells; assay type: toxicity; settings: BALB/3T3 cells versus CEM/C2 cells, read-out: Ratio IC50
MCF7 = assay: Antiproliferative activity against human MCF7 cells after 72 hrs by SRB assay; assay type: functional, cell-based; settings: MCF7, 72 h; method in brief: as §2
DU-145 = assay: Antiproliferative activity against human DU145 cells; assay type: functional, cell-based
[10] = Acute dermal toxicity in Wistar rat assessed as pathological changes at 2000 mg/kg topically applied to shaved dorsal skin as single dose for 24 hrs measured for 14 days; assay type: organism-based; settings: in vivo, topical_or_ocular
Method in brief: (§3)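 Wistar rats, 5 males and 5 females; single 2000 mg/kg bw dermal application to shaved dorsal skin (about 41 cm2 per male, 31 cm2 per female) for 24 h. General and detailed clinical observations daily over a 14-day observation period, then animals euthanized; treated skin examined for pathological changes.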

[11] = Antiproliferative activity against human LoVo/DX cells; assay type: functional, cell-based
[12] = Selectivity index, ratio of IC50 for mouse BALB/3T3 cells to IC50 for human LoVo cells; assay type: toxicity; settings: BALB/3T3 cells versus LoVo cells, read-out: Ratio IC50
[13] = Selectivity index, ratio of IC50 for mouse BALB/3T3 cells to IC50 for human LNCAP cells; assay type: toxicity; settings: BALB/3T3 cells versus LNCAP cells, read-out: Ratio IC50
[14] = Selectivity index, ratio of IC50 for mouse BALB/3T3 cells to IC50 for human MV411 cells
HL-60 [15] = assay: Effect on Bax expression in human HL60 cells at 1 ug/ml after 72 hrs by Western-blot analysis; assay type: functional, cell-based; method in brief: as §1
BALB/3T3 = assay: Antiproliferative activity against mouse BALB/3T3 cells after 72 hrs by SRB assay; assay type: cell-based; settings: BALB/3T3, 72 h; method in brief: as §2
HL-60 [16] = assay: Decrease in cyclin E expression in human HL60 cells at 1 ug/ml after 72 hrs by Western-blot analysis; assay type: functional, cell-based; method in brief: as §1
[17] = Selectivity index, ratio of IC50 for human MCF10 cells to IC50 for human MCF7 cells; assay type: toxicity; settings: MCF10 cells versus MCF7 cells, read-out: Ratio IC50
Method in brief: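 Selectivity index is the ratio of the IC50 for the normal line to the IC50 for the cancer line. Both IC50 values come from 72 h antiproliferative assays: SRB for adherent cells, MTT for HL-60.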

[18] = Selectivity index, ratio of IC50 for mouse BALB/3T3 cells to IC50 for human MCF7 cells; assay type: toxicity; settings: BALB/3T3 cells versus MCF7 cells, read-out: Ratio IC50
Method in brief: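 Selectivity index is the BALB/3T3 IC50 divided by the MCF-7 IC50. Both adherent lines were plated at 1 × 10^4 per well, dosed 24 h later with 0.01–1000 µg/mL (diluted from 20 mg/mL DMSO stock) for 72 h, then fixed with cold TCA and stained with SRB, reading at 540 nm. Triplicate wells; 3–5 repeat experiments.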

[19] = Acute toxicity in Wistar rat assessed as mortaliity topically applied to shaved dorsal skin as single dose for 24 hrs measured for 14 days; settings: in vivo, topical or ocular; method in brief: as §3
Raji = assay: Antiproliferative activity against human Raji cells; assay type: functional, cell-based
[20] = Toxicity in New Zealand albino rabbit assessed as acute skin irritation/corrosion at 0.5 g topically applied to shaved skin for 4 hrs measured 1 to 72 hrs post dose; set-up: species or system Oryctolagus cuniculus; settings: in vivo, topical_or_ocular
Method in brief: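 Test item applied under a protective band for 4 h to one rabbit first, then to two more animals to confirm or exclude irritation. Treated skin scored at 1, 24, 48 and 72 h after exposure, with daily morbidity and mortality checks. Animals euthanized after the observation period.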

With CCOC(=O)C1(C(=O)OCC)Cc2cc(OCc3ccccc3)cc(OCc3ccccc3)c2C=N1 the IC50 [1] was 8.8 µM, the selectivity ratio [2] was 7 and the “Ratio IC50” value [3] was 4.8. The “Ratio IC50” value (A549) was 18, the “Ratio IC50” value (LoVo) was 212 and the Activity (HL-60 [4]) was “inactive”. The Activity (HL-60 [5]) was “Active”, the IC50 (MCF10) was 40.2 µM and the IC50 [6] was 6.8 µM. For the same compound, the “Ratio IC50” value [7] was 2.7, the IC50 (A498) was 13.3 µM and the Activity (HL-60 [8]) was “Active”. The selectivity ratio [9] was 89.7, the IC50 (MCF7) was 9.6 µM and the IC50 (DU-145) was 7.5 µM. For the same compound, the Activity [10] was “Non-Toxic”, the IC50 [11] was 4.1 µM and the selectivity ratio [12] was 32.6. For the same compound, the selectivity ratio [13] was 10.9, the “Ratio IC50” value [14] was 0.6 and the Activity (HL-60 [15]) was “inactive”. For the same compound, the IC50 (BALB/3T3) was 35.9 µM, the Activity (HL-60 [16]) was “Active” and the selectivity ratio [17] was 4 to 8. For the same compound, the selectivity ratio [18] was 3.7, the LD50 at 14 days [19] was greater than 2000 mg/kg and the IC50 (Raji) was 0.6 µM. For the same compound, the Activity [20] was “Non-Toxic”.
